Active and inactive are the calls of the source. No cut-off for these calls is given here.
Assays:
Intestine [1] = experiment: Drug uptake in mouse intestine at 50 mg/kg, po in 20% HP-beta-CD measured at 8 hrs post dose; format: ADME, organism-based; set-up: dose 50 mg/kg, route oral; details: in vivo
How it was run: (§1)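 Female Swiss Webster mice, 8 weeks old, given a single 50 mg/kg oral gavage dose in 20% HPβCD or 20% Kolliphor. Tissues taken from three mice at 2 and 8 h post dose. Homogenized by probe sonication in PBS (1:4 w/v), protein precipitated with acetonitrile, and compound measured by LC-MS/MS in μM.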

Liver [2] = experiment: Drug uptake in mouse liver at 50 mg/kg, po in 20% Kolliphor measured at 8 hrs post dose; format: ADME, organism-based; set-up: dose 50 mg/kg, route oral; details: in vivo; how it was run: as §1
Lung [3] = experiment: Drug uptake in mouse lung at 50 mg/kg, po in 20% Kolliphor measured at 8 hrs post dose; format: ADME, organism-based; set-up: dose 50 mg/kg, route oral; details: in vivo; how it was run: as §1
Heart [4] = experiment: Drug uptake in mouse heart at 50 mg/kg, po in 20% Kolliphor measured at 8 hrs post dose; format: ADME, organism-based; set-up: dose 50 mg/kg, route oral; details: in vivo; how it was run: as §1
[5] = Drug uptake in mouse fat at 50 mg/kg, po in 20% Kolliphor measured at 8 hrs post dose; format: ADME, organism-based, Adipose tissue; set-up: dose 50 mg/kg, route oral; details: in vivo; how it was run: as §1
[6] = Drug uptake in mouse skeletal muscle at 50 mg/kg, po in 20% Kolliphor measured at 8 hrs post dose; format: ADME, organism-based, Muscle tissue; set-up: dose 50 mg/kg, route oral; details: in vivo; how it was run: as §1
Liver [7] = experiment: Drug uptake in mouse liver at 50 mg/kg, po in 20% HP-beta-CD measured at 8 hrs post dose; format: ADME, organism-based; set-up: dose 50 mg/kg, route oral; details: in vivo; how it was run: as §1
Lung [8] = experiment: Drug uptake in mouse lung at 50 mg/kg, po in 20% HP-beta-CD measured at 8 hrs post dose; format: ADME, organism-based; set-up: dose 50 mg/kg, route oral; details: in vivo; how it was run: as §1
Heart [9] = experiment: Drug uptake in mouse heart at 50 mg/kg, po in 20% HP-beta-CD measured at 8 hrs post dose; format: ADME, organism-based; set-up: dose 50 mg/kg, route oral; details: in vivo; how it was run: as §1
[10] = Drug uptake in mouse fat at 50 mg/kg, po in 20% HP-beta-CD measured at 8 hrs post dose; format: ADME, organism-based, Adipose tissue; set-up: dose 50 mg/kg, route oral; details: in vivo; how it was run: as §1
[11] = Drug uptake in mouse skeletal muscle at 50 mg/kg, po in 20% HP-beta-CD measured at 8 hrs post dose; format: ADME, organism-based, Muscle tissue; set-up: dose 50 mg/kg, route oral; details: in vivo; how it was run: as §1
Trypanosoma cruzi [12] = experiment: Antitrypanosomal activity against Trypanosoma cruzi Y luc infected in mouse assessed as inhibition of parasitemia at 50 mg/kg, po bid in 20% HP-beta-CD administered for 4 consecutive days starting on day 3 of infection measured on day 7 post infection relative to vehicle-treated control; format: functional, organism-based; set-up: dose 50 mg/kg
How it was run: (§2)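 Female Swiss Webster mice, 8 weeks old, infected ip with 10^5 T. cruzi Y luc trypomastigotes. Only mice with detectable luminescence on day 3 were treated. Compound given by oral gavage bid for four days, as a suspension in 20% HPβCD or a solution in 20% Kolliphor, five mice per group. Vehicle group and benznidazole 50 mg/kg served as controls. On day 7, mice were injected ip with 150 mg/kg d-luciferin and imaged after 5 min under isoflurane. Percent inhibition calculated against untreated mice; two-tailed paired t test.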

Trypanosoma cruzi [13] = experiment: Antitrypanosomal activity against Trypanosoma cruzi Y luc infected in mouse assessed as inhibition of parasitemia at 25 mg/kg, po bid in 20% HP-beta-CD administered for 4 consecutive days starting on day 3 of infection measured on day 7 post infection relative to vehicle-treated control; format: functional, organism-based; set-up: dose 25 mg/kg; how it was run: as §2
Mus musculus [14] = experiment: Toxicity in mouse assessed as weight loss at 12.5 to 50 mg/kg, po bid in 20% HP-beta-CD; format: organism-based; set-up: dose 12.5-50 mg/kg, route oral; details: in vivo
How it was run: (§3)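 Mice in the four-day oral treatment study were given compound bid by gavage in 20% HPβCD or 20% Kolliphor. They were watched for weight loss, mobility problems and changes in appearance throughout dosing.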

Mus musculus [15] = experiment: Toxicity in mouse assessed as mobility issues at 12.5 to 50 mg/kg, po bid in 20% HP-beta-CD; format: organism-based; set-up: dose 12.5-50 mg/kg, route oral; details: in vivo; how it was run: as §3
Mus musculus [16] = experiment: Toxicity in mouse assessed as change in appearance at 12.5 to 50 mg/kg, po bid in 20% HP-beta-CD; format: organism-based; set-up: dose 12.5-50 mg/kg, route oral; details: in vivo; how it was run: as §3
Mus musculus [17] = experiment: Toxicity in mouse assessed as weight loss at 12.5 to 50 mg/kg, po bid in 20% Kolliphor; format: organism-based; set-up: dose 12.5-50 mg/kg, route oral; details: in vivo; how it was run: as §3
Mus musculus [18] = experiment: Toxicity in mouse assessed as mobility issues at 12.5 to 50 mg/kg, po bid in 20% Kolliphor; format: organism-based; set-up: dose 12.5-50 mg/kg, route oral; details: in vivo; how it was run: as §3
Mus musculus [19] = experiment: Toxicity in mouse assessed as change in appearance at 12.5 to 50 mg/kg, po bid in 20% Kolliphor; format: organism-based; set-up: dose 12.5-50 mg/kg, route oral; details: in vivo; how it was run: as §3
[20] = target: Sterol 14-alpha demethylase (Trypanosoma cruzi (strain CL Brener), UniProt Q7Z1V1); experiment: Binding affinity to Trypanosoma cruzi CYP51 by UV-vis titration method; details: read-out: Kd(app)
Trypanosoma cruzi [21] = experiment: Antitrypanosomal activity against Trypanosoma cruzi Y luc infected in mouse assessed as inhibition of parasitemia at 25 mg/kg, po bid in 20% Kolliphor administered for 4 consecutive days starting on day 3 of infection measured on day 7 post infection relative to vehicle-treated control; format: functional; how it was run: as §2
Trypanosoma cruzi [22] = experiment: Antitrypanosomal activity against Trypanosoma cruzi Y luc infected in mouse assessed as inhibition of parasitemia at 50 mg/kg, po bid in 20% Kolliphor administered for 4 consecutive days starting on day 3 of infection measured on day 7 post infection relative to vehicle-treated control; format: functional; how it was run: as §2
Liver microsome [23] = experiment: Half life in human liver microsomes; format: ADME
Liver microsome [24] = experiment: Half life in rat liver microsomes; format: ADME
Liver [25] = experiment: Half life in mouse liver microsomes; format: ADME
Cytochrome P450 1A2 = target: T1, Cytochrome P450 1A2 (Homo sapiens, UniProt P05177); experiment: Inhibition of CYP1A2 in human liver microsomes at 1 uM; format: ADME
T1 sequence (P05177 whole entry): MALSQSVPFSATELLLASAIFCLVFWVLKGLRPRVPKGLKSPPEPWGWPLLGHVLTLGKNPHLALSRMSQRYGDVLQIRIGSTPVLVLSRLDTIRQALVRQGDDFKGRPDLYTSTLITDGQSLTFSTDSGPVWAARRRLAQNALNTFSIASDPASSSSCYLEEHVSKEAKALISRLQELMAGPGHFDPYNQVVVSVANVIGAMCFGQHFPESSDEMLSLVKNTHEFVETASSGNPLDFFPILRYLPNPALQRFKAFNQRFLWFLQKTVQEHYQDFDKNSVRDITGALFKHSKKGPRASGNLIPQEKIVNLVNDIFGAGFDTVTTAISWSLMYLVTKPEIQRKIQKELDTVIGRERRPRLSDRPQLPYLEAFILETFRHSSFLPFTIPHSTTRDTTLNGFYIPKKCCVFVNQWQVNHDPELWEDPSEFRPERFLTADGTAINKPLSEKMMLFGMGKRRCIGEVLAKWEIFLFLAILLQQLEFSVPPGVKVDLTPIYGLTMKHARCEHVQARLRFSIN

Cytochrome P450 2C9 = Cytochrome P450 2C9 (Homo sapiens, UniProt P11712); experiment: Inhibition of CYP2C9 in human liver microsomes at 1 uM; format: ADME
Cytochrome P450 2D6 = Cytochrome P450 2D6 (Homo sapiens, UniProt P10635); experiment: Inhibition of CYP2D6 in human liver microsomes at 1 uM; format: ADME
Cytochrome P450 3A4 = Cytochrome P450 3A4 (Homo sapiens, UniProt P08684); experiment: Inhibition of CYP3A4 in human liver microsomes at 1 uM; format: ADME
Trypanosoma cruzi [26] = experiment: Antitrypanosomal activity against Trypanosoma cruzi amastigotes infected in mouse C2C12 cells after 72 hrs by DAPI staining method; format: functional, organism-based; details: C2C12, 72 h
C2C12 = experiment: Cytotoxicity against mouse C2C12 cells up to 10 uM; format: cell-based
How it was run: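 Mouse C2C12 myoblasts infected with T. cruzi CA-I/72, then exposed at 24 h postinfection to compound at 10 μM down to 5 pM in 5-fold steps for 72 h at 37 °C. Cells fixed in paraformaldehyde, stained with DAPI and scored by automated imaging. Triplicate wells; uninfected and infected untreated wells as controls.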

[27] = Half life in mouse at 50 mg/kg, po in 20% Kolliphor; format: ADME, organism-based; set-up: dose 50 mg/kg, route oral; details: in vivo
How it was run: (§4)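 Female Swiss Webster mice, 8 weeks old, given one oral gavage dose of 50 mg/kg as a 10 mg/mL preparation in the named vehicle (20% HPβCD suspension or 20% Kolliphor). Plasma sampled at about 0.25, 0.5, 1, 2, 4, 6, 8, 12 and 24 h, n = 3 per time point. Protein precipitated with 5 volumes acetonitrile, filtered, then LC-MS/MS. Values are averages of three mice.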

[28] = Half life in mouse at 50 mg/kg, po in 20% HP-beta-CD; format: ADME, organism-based; set-up: dose 50 mg/kg, route oral; details: in vivo; how it was run: as §4
[29] = Tmax in mouse at 50 mg/kg, po in 20% Kolliphor; format: ADME, organism-based; set-up: dose 50 mg/kg, route oral; details: in vivo; how it was run: as §4
[30] = Tmax in mouse at 50 mg/kg, po in 20% HP-beta-CD; format: ADME, organism-based; set-up: dose 50 mg/kg, route oral; details: in vivo; how it was run: as §4
[31] = Cmax in mouse at 50 mg/kg, po in 20% Kolliphor; format: ADME, organism-based; set-up: dose 50 mg/kg, route oral; details: in vivo; how it was run: as §4
[32] = Cmax in mouse at 50 mg/kg, po in 20% HP-beta-CD; format: ADME, organism-based; set-up: dose 50 mg/kg, route oral; details: in vivo; how it was run: as §4
[33] = AUClast in mouse at 50 mg/kg, po in 20% Kolliphor; format: ADME, organism-based; set-up: time 0 - last, dose 50 mg/kg, route oral; details: plasma; how it was run: as §4
Mus musculus [34] = experiment: AUClast in mouse at 50 mg/kg, po in 20% HP-beta-CD; format: ADME, organism-based, Plasma; set-up: time 0 - last, dose 50 mg/kg, route oral; details: in vivo; how it was run: as §4
[35] = Clearance in mouse at 50 mg/kg, po in 20% Kolliphor; format: ADME, organism-based; set-up: dose 50 mg/kg, route oral; details: in vivo; how it was run: as §4
Intestine [36] = experiment: Drug uptake in mouse intestine at 50 mg/kg, po in 20% Kolliphor measured at 8 hrs post dose; format: ADME, organism-based; set-up: dose 50 mg/kg, route oral; details: in vivo; how it was run: as §1

Sequence of Cytochrome P450 2C9 (P11712 whole entry): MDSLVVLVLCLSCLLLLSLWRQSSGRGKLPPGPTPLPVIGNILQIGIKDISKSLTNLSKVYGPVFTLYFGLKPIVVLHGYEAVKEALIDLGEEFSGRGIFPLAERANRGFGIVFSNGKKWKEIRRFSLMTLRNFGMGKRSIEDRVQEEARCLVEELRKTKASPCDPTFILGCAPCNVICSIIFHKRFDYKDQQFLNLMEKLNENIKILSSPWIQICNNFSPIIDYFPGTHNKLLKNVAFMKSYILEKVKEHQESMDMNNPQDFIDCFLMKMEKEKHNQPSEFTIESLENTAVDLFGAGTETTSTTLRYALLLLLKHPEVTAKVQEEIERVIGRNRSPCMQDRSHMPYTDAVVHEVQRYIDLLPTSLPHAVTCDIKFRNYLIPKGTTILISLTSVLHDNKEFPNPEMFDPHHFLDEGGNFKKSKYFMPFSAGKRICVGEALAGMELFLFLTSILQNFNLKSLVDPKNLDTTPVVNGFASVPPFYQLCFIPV
Sequence of Cytochrome P450 2D6 (P10635 whole entry): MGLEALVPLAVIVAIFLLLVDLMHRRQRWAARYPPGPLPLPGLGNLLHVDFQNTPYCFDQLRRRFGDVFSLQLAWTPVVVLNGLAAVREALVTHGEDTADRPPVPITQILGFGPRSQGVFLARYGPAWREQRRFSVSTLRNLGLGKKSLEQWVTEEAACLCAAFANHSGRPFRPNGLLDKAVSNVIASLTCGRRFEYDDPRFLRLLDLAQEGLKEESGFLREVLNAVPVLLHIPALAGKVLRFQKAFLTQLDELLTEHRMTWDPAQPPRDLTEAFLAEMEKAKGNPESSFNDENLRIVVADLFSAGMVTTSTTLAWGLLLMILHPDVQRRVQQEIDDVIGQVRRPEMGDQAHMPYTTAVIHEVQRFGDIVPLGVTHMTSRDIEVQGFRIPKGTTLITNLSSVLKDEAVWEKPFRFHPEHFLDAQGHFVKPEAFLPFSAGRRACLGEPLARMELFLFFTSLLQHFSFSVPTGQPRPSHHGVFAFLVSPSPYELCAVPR
Sequence of Sterol 14-alpha demethylase (Q7Z1V1 whole entry): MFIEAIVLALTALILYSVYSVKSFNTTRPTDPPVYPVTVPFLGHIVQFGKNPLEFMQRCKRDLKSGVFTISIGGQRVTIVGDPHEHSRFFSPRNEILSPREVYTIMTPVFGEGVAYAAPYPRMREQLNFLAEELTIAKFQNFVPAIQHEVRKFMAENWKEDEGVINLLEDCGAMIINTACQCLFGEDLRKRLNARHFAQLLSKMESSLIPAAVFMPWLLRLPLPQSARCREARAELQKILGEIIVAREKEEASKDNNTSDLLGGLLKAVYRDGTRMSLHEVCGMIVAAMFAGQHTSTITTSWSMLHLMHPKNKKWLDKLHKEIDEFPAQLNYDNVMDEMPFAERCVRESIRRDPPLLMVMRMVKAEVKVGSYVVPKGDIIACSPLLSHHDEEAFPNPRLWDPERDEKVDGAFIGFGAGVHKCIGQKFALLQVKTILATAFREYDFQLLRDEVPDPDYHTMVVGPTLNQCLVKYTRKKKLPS
Sequence of Cytochrome P450 3A4 (P08684 whole entry): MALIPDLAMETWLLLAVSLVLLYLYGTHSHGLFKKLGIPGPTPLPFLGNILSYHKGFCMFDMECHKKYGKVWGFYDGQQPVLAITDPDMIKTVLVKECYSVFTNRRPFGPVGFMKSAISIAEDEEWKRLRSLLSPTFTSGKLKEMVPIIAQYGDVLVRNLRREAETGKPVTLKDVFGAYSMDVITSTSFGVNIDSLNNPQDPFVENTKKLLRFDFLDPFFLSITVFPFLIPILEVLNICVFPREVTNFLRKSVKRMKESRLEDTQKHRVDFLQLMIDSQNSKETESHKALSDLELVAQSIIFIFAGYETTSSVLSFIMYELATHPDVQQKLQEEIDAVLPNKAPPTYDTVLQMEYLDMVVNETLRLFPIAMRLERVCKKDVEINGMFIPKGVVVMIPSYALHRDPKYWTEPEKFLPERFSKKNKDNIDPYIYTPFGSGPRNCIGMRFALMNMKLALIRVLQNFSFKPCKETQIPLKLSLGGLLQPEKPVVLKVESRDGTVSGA

For `O=C(N[C@H](Cc1c[nH]c2ccccc12)C(=O)Nc1ccncc1)c1ccc(-c2cc(C(F)(F)F)ccc2F)cc1F`, the Drug uptake (Intestine [1]) was “Active”, the Drug uptake (Liver [2]) was “Active” and the Drug uptake (Lung [3]) was “Active”. The Drug uptake (Heart [4]) was “Active”, the Drug uptake [5] was “Active” and the Drug uptake [6] was “Active”. The Drug uptake (Liver [7]) was “Active”, the Drug uptake (Lung [8]) was “Active” and the Drug uptake (Heart [9]) was “Active”. For the same compound, the Drug uptake [10] was “Active”, the Drug uptake [11] was “Active” and the inhibition (Trypanosoma cruzi [12]) was “Active”. For the same compound, the inhibition (Trypanosoma cruzi [13]) was “Active”, the Activity (Mus musculus [14]) was “Non-toxic” and the Activity (Mus musculus [15]) was “Non-toxic”. For the same compound, the Activity (Mus musculus [16]) was “Non-toxic”, the Activity (Mus musculus [17]) was “Non-toxic” and the Activity (Mus musculus [18]) was “Non-toxic”. The Activity (Mus musculus [19]) was “Non-toxic”, the Kd [20] was 12 nM and the inhibition in vivo at 25 mg/kg (Trypanosoma cruzi [21]) was 63.3%. For the same compound, the inhibition in vivo at 50 mg/kg (Trypanosoma cruzi [22]) was 91.3%, the t1/2 (Liver microsome [23]) was 0.417 h and the t1/2 (Liver microsome [24]) was 0.3 h. For the same compound, the t1/2 (Liver [25]) was 0.817 h, the “inhibition (INH)” value (Cytochrome P450 1A2) was -5% and the “inhibition (INH)” value (Cytochrome P450 2C9) was 90%. The “inhibition (INH)” value (Cytochrome P450 2D6) was 21%, the “inhibition (INH)” value (Cytochrome P450 3A4) was 27% and the EC50 (Trypanosoma cruzi [26]) was 21 nM. For the same compound, the Activity (C2C12) was “Non-toxic”, the half-life [27] was 3.76 h and the half-life [28] was 4.87 h. The Tmax [29] was 2.33 h, the Tmax [30] was 2 h and the Cmax [31] was 13.6 µM. The Cmax [32] was 1.02 µM, the AUC(0-t) [33] was 106 µM·h and the AUClast (Mus musculus [34]) was 4.55 µM·h. For the same compound, the CL/F [35] was 14.1 mL/min/kg and the Drug uptake (Intestine [36]) was “Active”.

— ChEMBL document CHEMBL3352430, “4-Aminopyridyl-based CYP51 inhibitors as anti-Trypanosoma cruzi drug leads with improved pharmacokinetic profile and in vivo potency” (J Med Chem, 2014)
